According to the EternaBench riboswitch data:

Test system: MS2 coat protein
Assay: apparent Kd, MS2 coat protein; higher = weaker binding; RNA-MaP array; FMN 200 µM where present
How it was run: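 On Illumina sequencing-chip clusters, designs were transcribed by stalled E. coli RNA polymerase and titrated with SNAP-549-labelled MS2 coat protein (0.7 or 1.5 nM, doubling to 3 µM), without and then with constant ligand, in 100 mM Tris-HCl pH 7.5, 80 mM KCl, 4 mM MgCl2, BSA, DTT, yeast tRNA and Tween-20. Apparent Kd is the median of filtered per-cluster curve fits to green signal normalised to red-channel RNA signal and control-cluster median Fmax.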

[1] = designed as: OFF switch for flavin mononucleotide, no ligand
[2] = ligand present: flavin mononucleotide, designed as: OFF switch for flavin mononucleotide
[3] = designed as: ON switch for flavin mononucleotide, no ligand
[4] = ligand present: flavin mononucleotide, designed as: ON switch for flavin mononucleotide

Row | Sequence | apparent Kd [1] | apparent Kd [2] | apparent Kd [3] | apparent Kd [4]
1 | UAAGUCGAGAAGAUAAUAAUGAAUACAUGAGGAUCACCCAUGUAGGAUAUGCAGUGGAAUACACUGCAGAAGGACAUACUCGAC | 14.3 nM | 16.9 nM | – | –
2 | CAUGUCUGAGGAUAUCGUUUUUUGUACAUGAGGAUCACCCAUGUCCUAUUUUUUAUAUUACGAGAAGGCAGUGGAU | 36.4 nM | 22.2 nM | – | –
3 | CUAAGUGCCGGAGGAUAUACAUGAGGAUCACCCAUGUCAGUCUGUUUACAUGUAGAAGGCCGGCGAACAAAGGACUUGCCAAGA | 48.1 nM | 298 nM | – | –
4 | AUCAGCUCGUCAGGAUAUACGUCACUGUGUCAGCAGUGUGGUAAGAUCACAUGAGGAUCACCCAUGUAGAAGGGACGAGCUGAU | 12.9 nM | 235 nM | – | –
5 | AUGCAGGGCGAGAAGGAGCGACAUGAGGAUCACCCAUGUAUCUUCAACUCGCUAGGAUAUCGGGUUGUAUUGAAAAUUAUUGAA | 4.86 nM | 5.5 nM | – | –
6 | GUGCAUUCGUAGAAGGGUGACAUGAGGAUCACCCAUGUGCGCUGAGCUCAAGAUGCACCAGCGCCACAGGAUAUACGAAGCACC | – | – | 54.3 nM | 84 nM
7 | AAGAAAGAAACGCAGGAUAUGCAAAACAAAACAUGAGGAUCACCCAUGUCAAACAAACAAACAAAGCAGAAGGGCGAAAGAAAGAA | – | – | 23.1 nM | 16.4 nM
8 | UUCAUUAACAUGAGGAUCACCCAUGUUGGCCAGUCUCACACCAGAAGGCACGUUGAGCACAACAGUGAGGAUAUGGGUGACAUA | – | – | 286 nM | 52.9 nM
9 | GCCAUCGCAUGAGGAUAUGCUCCCGUUUCGGGAGCAGAAGGCAUGUCAUAAGACAUGAGGAUCACCCAUGUAGUUUAGAUGGCA | – | – | 234 nM | 11.1 nM
10 | GCAGGAUAAGUGAGGAUAUACCUCUGGAUACAGAGGUAGAAGGCACAUGAGGAUCACCCAUGUCAUUCACCUGC | 13.3 nM | 24.2 nM | – | –
11 | GUAGCAUACCGAGGAUAUUCAGGGCGUGGUUAAACAUGAGGAUCACCCAUGUGGCGAAAGCCUAGGGAGAAGGCGGAAUGCUAC | – | – | 28.7 nM | 22.5 nM
12 | ACGCGUUGGGAGAAGGUACUUUAAUUAGGUUACACAUGAGGAUCACCCAUGUAAGGAUAUCCCAUCGUGUAAUAUUAUACAGCA | 8.06 nM | 7.39 nM | – | –
13 | GUAUUAAAGAUCCAUUUAUACAACAUGAGGAUCACCCAUGUGCAGGAUAUCGUGUGUUUUAUAUUCGAGAAGGGCAAAUUCAUU | 50.7 nM | 105 nM | – | –
14 | ACUACUUAGUGAGGAUAUACAUAAUUUAUAACUGUAGAAGGCACAAACCUCAAUACAUGAGGAUCACCCAUGUGGUAUAUCUAU | 188 nM | 380 nM | – | –
15 | UAUAUGUCAGGAUAUUAGUUGAGGUGGAAUUUAGCCUCAGCUGAGAAGGGACAUGAGGAUCACCCAUGUUCCUC | 22.1 nM | 241 nM | – | –
16 | UCGGGUUAUACAGGAUAUGUUUAGGAUAAUACAUGCAGUUAUUAAUUAAUGACAGAAGGGUAUACAUGAGGAUCACCCAUGUCA | 707 nM | 374 nM | – | –
17 | UAACCACAUGAGGAUCACCCAUGUGAGGAUAUGUCCAUAUUCGGCAAAUCGGAUAUGGACAGAAGGCACACCGG | 41.6 nM | 68.7 nM | – | –
18 | AUAAUGUGAGGAUAUACAUGAGGAUCACCCAUGUAAUUAAAUCGGAGAGCCACAAUUCGUAGAAGGUACAUUUA | 22 nM | 27.7 nM | – | –
19 | GGCGCAGCGGAGAAGGACGUGGCUCGCCACCACGUAGGAUAUCCCUGUGUACCGAAUUGUUACAUGAGGAUCACCCAUGUGGAC | – | – | 6.16 nM | 6.28 nM
20 | CUUUUGUGAGGAUAUUAGUAGUAAAAAAAUAAAAUUACUACUGAGAAGGCACAUGAGGAUCACCCAUGUUCCUU | 14.8 nM | 39 nM | – | –
21 | CAACUGGCACAGAAGGGUGACAUGAGGAUCACCCAUGUAGCGUGGCACUCAGGAGGAGCCACGCCACAGGAUAUGUGCGGGCAC | – | – | 42.3 nM | 78.4 nM
22 | UUAAUUCGAAACAUGAGGAUCACCCAUGUGUUGUGGUUAAUAUAGGAUAUGUGGAUACUUUUUUGACAGAAGGAUGAUGGUACU | – | – | 13.3 nM | 11.6 nM
23 | GUGUACGGAGGAUAUAUAUGGGCAGCAUACGCUGCAGCUUCACAUGAGGAUCACCCAUGUAGAAGGCUGUACAC | 25 nM | 200 nM | – | –
24 | GCCAACUUAUGAGGAUAUGGCACCUUAUUGGUGCCAGAAGGCAUGUGUAUUCACAUGAGGAUCACCCAUGUAUUAUAGUUGGCA | – | – | 498 nM | 48.1 nM

Row | Sequence | apparent Kd [1] | apparent Kd [2] | apparent Kd [3] | apparent Kd [4]
25 | GACAACAGAGGAUAUGCAUUGAGAUAGUUAUGAAGGUUGUUACAUGAGGAUCACCCAUGUAGAAGGCUGUCGUU | 18.3 nM | 24.3 nM | – | –
26 | GGUGGACAUGAGGAUCACCCAUGUGAGGAUAUCGGCUGGUACGUGUUGGCUGGCAUCUCGAGAAGGCACAUAGG | 166 nM | 49.3 nM | – | –
27 | UUUUCUUUUGUGAGGAUAUACUUCUUUUUCUUUUUGUAGAAGGCACAUGAGGAUCACCCAUGUUUUCUUUUCUC | 12.1 nM | 16 nM | – | –
28 | CCAGCGUGUGUGAGGAUAUGCUGGUCCUUGGAUCAGCAGAAGGCACAUGAGGAUCACCCAUGUGAGAACGUUGG | 23.1 nM | 105 nM | – | –
29 | GGGUACAUCGGAGGAUAUCAUGUAAUUACAUGAGGAUCACCCAUGUCGAUGGAGACAUCGGAGAUUGAGAAGGCCGAUGUACCG | – | – | 316 nM | 12.4 nM
30 | GGAAAGAAAAGCGAGGAUAUGCUAGGUAAUACAUGAGGAUCACCCAUGUUUUUUUUUAACAAAUUGCAGAAGGCGCAAGAAAGAAA | – | – | 24.5 nM | 17.4 nM
31 | GCGAUUGCGUAGAAGGUACAAUAUAAUACAUUGUAAGGAUAUACUUACAUGAGGAUCACCCAUGUUAAUGGAAUUUGCAAUCGC | – | – | 18.2 nM | 11.9 nM
32 | CAGUACUGAGGAUAUACAUGAGGAUCACCCAUGUGCUUUAGCUAGGAUACUAGCAUUAGUAGAAGGCAGUACUG | 12.3 nM | 21.5 nM | – | –
33 | CUUGUUUAUGUGAGGAUAUACUGUUAGUAAUGUUUGUAGAAGGUACAUGAGGAUCACCCAUGUUUAUUUUUUUU | 20.5 nM | 19.7 nM | – | –
34 | UGUGGCGGUCAGAAGGCAACGUUGACAUGAGGAUCACCCAUGUUACCCUUGAGGAUAUGGCGGGCCUCACGUCGGUGGUAAUGA | – | – | 93.8 nM | 23.3 nM
35 | UCCUUACUGGUCAGGAUAUACAGUCGCGGGUGGGUGUAGAAGGGACAUGAGGAUCACCCAUGUACGUUGCAGCC | 40.6 nM | 40.9 nM | – | –
36 | CGUCUAUGCCAGAAGGCAUGUCAAAAGACAUGAGGAUCACCCAUGUAAAUGAGGAUAUGGCAUAGACGAAAAGUGCGAAAGCAC | – | – | 136 nM | 13.6 nM
37 | UAGUAUAAGGGCAUUAAACAUGAGGAUCACCCAUGUACGAUAGAGGAUAUGCAUUUCAGUUGAGAGUAGAAGGUUAGAGAAUUG | 37.2 nM | 43.4 nM | – | –
38 | ACAUGAGGAUCACCCAUGUAAUGAAGGGUACUAUACUAAACGUAGGAUAUCGAUGUAAGAUUGUACGAGAAGGACGAUUGCCUU | – | 38.8 nM | – | –
39 | CGCUAAGAUGGGUCUAAUGGAGCAUAGGAUAUGCUUGUACAUGAGGAUCACCCAUGUAAUAUUGUGCAGAAGGGUGCAUUUGCG | – | – | 127 nM | 61.7 nM
40 | UACGUACAGAAGUACUCCGGGUCCAGAAGGGACAUGAGGAUCACCCAUGUACCGUUGAUUGCUUGUCAGGAUAUGGACCCAGCC | 7.76 nM | 29 nM | – | –
41 | GUCGUGUAAGGAUAUGCAUCGAGGUAGCGAAUGUUGCAGGUGUAGAAGGUACAUGAGGAUCACCCAUGUAAUGU | 22.2 nM | 30.1 nM | – | –
42 | GACUGCUGAGGAUAUACAUGAGGAUCACCCAUGUGCUUCAGCAUCGAAAGAUGCAUUGGUAGAAGGUAGUAGUC | 11.4 nM | 20.1 nM | – | –
43 | GGAGACCUCACAGGAUAUGCUGGACUUUGUCCAGCAGAAGGGUGAAAACAUGAGGAUCACCCAUGUAUGGUCUCCAAAUUUAAU | – | – | 183 nM | 13.7 nM
44 | GUAAACCGGUGAGGAUAUUUAUAAUAGAGCUUUAUGAUAUACAUGAGGAUCACCCAUGUUACUUUAAAGAAGGCAUCGGAAAUG | 21.4 nM | 17.2 nM | – | –
45 | CGCUGGUGACAGCAUCCAUCAAAACAUGAGGAUCACCCAUGUAGAAGGCUGUACGGUUACCGUACAGAGGAUAUACAAUGAUGG | 7.56 nM | 9.75 nM | – | –
46 | GCGACGAAAGUCGAACGAUGUAGCAGAAGGACAUGAGGAUCACCCAUGUCAGCUGUAACAGCCAUGUAGGAUAUGCUACAUCGC | 4.19 nM | 5.42 nM | – | –
47 | UGCCUGAGUCGAGGAUAUUAUGGAUCAAUUAAUACAUGAGGAUCACCCAUGUAAUUAAUUUAACAUGAGAAGGUGACUCAGGCU | – | – | 12.2 nM | 10.2 nM
48 | UGAUACUAGGGAGGAUAUGGGAAGAUACAUGAGGAUCACCCAUGUUUAAGAAUGCCGAGAGGCAACUAGAAGGCCCUAGUACCU | – | – | 538 nM | 21.3 nM
